Experiment [1] concerns the target T1, Pituitary adenylate cyclase-activating polypeptide type I receptor (Homo sapiens, UniProt P41586). Briefly: Agonist activity at human recombinant PAC1 receptor expressed in CHO cells assessed as PACAP38-induced calcium mobilization by FLIPR assay relative to PACAP38. It counts as functional, cell-based. Summed up:
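CHO cells stably expressing recombinant human PAC1, plated 24 h before assay, loaded with fluo-4 AM for 60 min at 37 °C in the dark, then rinsed into HBSS for 15 min at 37 °C. Peptide was added 18 s into a 150 s read (ex 480/em 525 nm), at final concentrations of 1 × 10-12 to 1 × 10^-5 M. Response was normalised to 1 × 10^-5 M PACAP38 on each plate. EC50 and efficacy came from nonlinear regression; 4-10 independent assays in duplicate.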
Target sequence in this assay (P41586 21-468 limits assumed): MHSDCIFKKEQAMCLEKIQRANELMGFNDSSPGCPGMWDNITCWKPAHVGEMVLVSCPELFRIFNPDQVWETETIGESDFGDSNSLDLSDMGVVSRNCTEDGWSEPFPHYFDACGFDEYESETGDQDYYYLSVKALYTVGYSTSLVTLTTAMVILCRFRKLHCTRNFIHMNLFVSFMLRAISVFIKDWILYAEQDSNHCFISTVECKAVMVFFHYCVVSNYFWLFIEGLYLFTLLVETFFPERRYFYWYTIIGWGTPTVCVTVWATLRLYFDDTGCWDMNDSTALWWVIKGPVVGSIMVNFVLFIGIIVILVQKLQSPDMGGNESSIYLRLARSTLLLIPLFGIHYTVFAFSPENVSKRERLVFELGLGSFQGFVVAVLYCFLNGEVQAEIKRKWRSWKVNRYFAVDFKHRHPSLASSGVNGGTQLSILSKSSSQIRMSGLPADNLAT

The target of experiment [2] is T1, Pituitary adenylate cyclase-activating polypeptide type I receptor. In words: Agonist activity at human recombinant PAC1 receptor expressed in CHO cells assessed as PACAP38-induced calcium mobilization by FLIPR assay. It is filed as functional, cell-based. Summed up:
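CHO cells stably expressing recombinant human PAC1, plated 24 h before assay, loaded with fluo-4 AM for 60 min at 37 °C in the dark, then rinsed into HBSS for 15 min at 37 °C. EC50 and efficacy came from nonlinear regression; 4-10 independent assays in duplicate.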
Target sequence in this assay (P41586 whole entry): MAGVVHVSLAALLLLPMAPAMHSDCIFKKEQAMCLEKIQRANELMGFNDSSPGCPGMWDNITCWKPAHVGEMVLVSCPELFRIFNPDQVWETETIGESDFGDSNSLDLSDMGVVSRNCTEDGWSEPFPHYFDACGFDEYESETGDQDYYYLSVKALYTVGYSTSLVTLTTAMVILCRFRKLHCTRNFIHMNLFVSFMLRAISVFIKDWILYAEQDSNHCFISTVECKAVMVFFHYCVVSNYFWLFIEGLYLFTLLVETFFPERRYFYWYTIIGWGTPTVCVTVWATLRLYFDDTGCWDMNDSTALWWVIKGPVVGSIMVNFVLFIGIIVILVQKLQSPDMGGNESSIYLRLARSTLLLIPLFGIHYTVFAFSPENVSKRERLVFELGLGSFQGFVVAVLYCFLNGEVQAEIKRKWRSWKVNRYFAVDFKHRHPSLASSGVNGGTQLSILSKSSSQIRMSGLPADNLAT

For experiment [3] the target is unchanged. In words: Displacement of [125I]Ac-PACAP27 from human recombinant PAC1 receptor expressed in CHO cells by gamma- counter. It counts as cell-based.
Target sequence in this assay (P41586 whole entry): as above

Each structure is given as a SMILES string. Where a SMILES comes first, the peptide text is derived from it.

On to `CC[C@H](C)[C@H](NC(=O)CNC(=O)[C@H](CC(=O)O)NC(=O)[C@H](CO)N(C)C(=O)[C@@H](N)Cc1cnc[nH]1)C(=O)N[C@@H](Cc1ccccc1)C(=O)N[C@H](C(=O)N[C@@H](CC(=O)O)C(=O)N[C@@H](CO)C(=O)N[C@@H](Cc1ccc(O)cc1)C(=O)N[C@@H](CO)C(=O)N[C@@H](CCCNC(=N)N)C(=O)N[C@@H](Cc1ccc(O)cc1)C(=O)N[C@@H](CCCNC(=N)N)C(=O)N[C@@H](CCCCN)C(=O)N[C@@H](CCC(N)=O)C(=O)N[C@@H](CCSC)C(=O)N[C@@H](C)C(=O)N[C@H](C(=O)N[C@@H](CCCCN)C(=O)N[C@@H](CCCCN)C(=O)N[C@@H](Cc1ccc(O)cc1)C(=O)N[C@@H](CC(C)C)C(=O)N[C@@H](C)C(=O)N[C@@H](C)C(=O)N[C@H](C(=O)N[C@@H](CC(C)C)C(N)=O)C(C)C)C(C)C)[C@@H](C)O`, for which the Emax in experiment [1] was 93%. Besides, the EC50 in experiment [2] was 48.8 nM.
For the compound `CC[C@H](C)[C@H](NC(=O)CNC(=O)[C@H](CC(=O)O)NC(=O)[C@H](CO)NC(=O)[C@@H](N)Cc1cn(C)cn1)C(=O)N[C@@H](Cc1ccccc1)C(=O)N[C@H](C(=O)N[C@@H](CC(=O)O)C(=O)N[C@@H](CO)C(=O)N[C@@H](Cc1ccc(O)cc1)C(=O)N[C@@H](CO)C(=O)N[C@@H](CCCN=C(N)N)C(=O)N[C@@H](Cc1ccc(O)cc1)C(=O)N[C@@H](CCCN=C(N)N)C(=O)N[C@@H](CCCCN)C(=O)N[C@@H](CCC(N)=O)C(=O)N[C@@H](CCSC)C(=O)N[C@@H](C)C(=O)N[C@H](C(=O)N[C@@H](CCCCN)C(=O)N[C@@H](CCCCN)C(=O)N[C@@H](Cc1ccc(O)cc1)C(=O)N[C@@H](CC(C)C)C(=O)N[C@@H](C)C(=O)N[C@@H](C)C(=O)N[C@H](C(=O)N[C@@H](CC(C)C)C(N)=O)C(C)C)C(C)C)[C@@H](C)O`, in experiment [2], the EC50 was found to be 389 nM. For the same compound, in experiment [3], the IC50 was found to be 21.6 nM.
On to `CC[C@H](C)[C@H](NC(=O)CNC(=O)[C@H](CC(=O)O)NC(=O)[C@H](CO)NC(=O)[C@H](N)Cc1cnc[nH]1)C(=O)N[C@@H](Cc1ccccc1)C(=O)N[C@H](C(=O)N[C@@H](CC(=O)O)C(=O)N[C@@H](CO)C(=O)N[C@@H](Cc1ccc(O)cc1)C(=O)N[C@@H](CO)C(=O)N[C@@H](CCCNC(=N)N)C(=O)N[C@@H](Cc1ccc(O)cc1)C(=O)N[C@@H](CCCNC(=N)N)C(=O)N[C@@H](CCCCN)C(=O)N[C@@H](CCC(N)=O)C(=O)N[C@@H](CCSC)C(=O)N[C@@H](C)C(=O)N[C@H](C(=O)N[C@@H](CCCCN)C(=O)N[C@@H](CCCCN)C(=O)N[C@@H](Cc1ccc(O)cc1)C(=O)N[C@@H](CC(C)C)C(=O)N[C@@H](C)C(=O)N[C@@H](C)C(=O)N[C@H](C(=O)N[C@@H](CC(C)C)C(=O)NCC(=O)N[C@@H](CCCCN)C(=O)N[C@@H](CCCNC(=N)N)C(=O)N[C@@H](Cc1ccc(O)cc1)C(=O)N[C@@H](CCCCN)C(=O)N[C@@H](CCC(N)=O)C(=O)N[C@@H](CCCNC(=N)N)C(=O)N[C@H](C(=O)N[C@@H](CCCCN)C(=O)N[C@@H](CC(N)=O)C(=O)N[C@@H](CCCCN)C(N)=O)C(C)C)C(C)C)C(C)C)[C@@H](C)O`, for which, in experiment [1], the Emax was 107%. In addition, the EC50 in experiment [2] turned out to be 2.9 nM.
`CC[C@H](C)[C@H](NC(=O)CNC(=O)[C@H](CC(=O)O)NC(=O)[C@H](CO)NC(=O)[C@@H](N)Cc1cncn1C)C(=O)N[C@@H](Cc1ccccc1)C(=O)N[C@H](C(=O)N[C@@H](CC(=O)O)C(=O)N[C@@H](CO)C(=O)N[C@@H](Cc1ccc(O)cc1)C(=O)N[C@@H](CO)C(=O)N[C@@H](CCCN=C(N)N)C(=O)N[C@@H](Cc1ccc(O)cc1)C(=O)N[C@@H](CCCN=C(N)N)C(=O)N[C@@H](CCCCN)C(=O)N[C@@H](CCC(N)=O)C(=O)N[C@@H](CCSC)C(=O)N[C@@H](C)C(=O)N[C@H](C(=O)N[C@@H](CCCCN)C(=O)N[C@@H](CCCCN)C(=O)N[C@@H](Cc1ccc(O)cc1)C(=O)N[C@@H](CC(C)C)C(=O)N[C@@H](C)C(=O)N[C@@H](C)C(=O)N[C@H](C(=O)N[C@@H](CC(C)C)C(=O)NCC(=O)N[C@@H](CCCCN)C(=O)N[C@@H](CCCN=C(N)N)C(=O)N[C@@H](Cc1ccc(O)cc1)C(=O)N[C@@H](CCCCN)C(=O)N[C@@H](CCC(N)=O)C(=O)N[C@@H](CCCN=C(N)N)C(=O)N[C@H](C(=O)N[C@@H](CCCCN)C(=O)N[C@@H](CC(N)=O)C(=O)N[C@@H](CCCCN)C(N)=O)C(C)C)C(C)C)C(C)C)[C@@H](C)O`: the EC50 in experiment [2] is 2.4 nM. Moreover, in experiment [3], the IC50 was found to be 7.5 nM.
For `CC[C@H](C)[C@H](NC(=O)CNC(=O)[C@H](CC(=O)O)NC(=O)[C@H](CO)NC(=O)[C@H](C)N)C(=O)N[C@@H](Cc1ccccc1)C(=O)N[C@H](C(=O)N[C@@H](CC(=O)O)C(=O)N[C@@H](CO)C(=O)N[C@@H](Cc1ccc(O)cc1)C(=O)N[C@@H](CO)C(=O)N[C@@H](CCCN=C(N)N)C(=O)N[C@@H](Cc1ccc(O)cc1)C(=O)N[C@@H](CCCN=C(N)N)C(=O)N[C@@H](CCCCN)C(=O)N[C@@H](CCC(N)=O)C(=O)N[C@@H](CCSC)C(=O)N[C@@H](C)C(=O)N[C@H](C(=O)N[C@@H](CCCCN)C(=O)N[C@@H](CCCCN)C(=O)N[C@@H](Cc1ccc(O)cc1)C(=O)N[C@@H](CC(C)C)C(=O)N[C@@H](C)C(=O)N[C@@H](C)C(=O)N[C@H](C(=O)N[C@@H](CC(C)C)C(=O)NCC(=O)N[C@@H](CCCCN)C(=O)N[C@@H](CCCN=C(N)N)C(=O)N[C@@H](Cc1ccc(O)cc1)C(=O)N[C@@H](CCCCN)C(=O)N[C@@H](CCC(N)=O)C(=O)N[C@@H](CCCN=C(N)N)C(=O)N[C@H](C(=O)N[C@@H](CCCCN)C(=O)N[C@@H](CC(N)=O)C(=O)N[C@@H](CCCCN)C(N)=O)C(C)C)C(C)C)C(C)C)[C@@H](C)O` (H-ASDGIFTDSYSRYRKQMAVKKYLAAVLGKRYKQRVKNK-NH2), in that order: 11 nM and 49.3 nM.
With `CC[C@H](C)[C@H](NC(=O)CNC(=O)[C@H](CC(=O)O)NC(=O)[C@H](CO)NC(=O)[C@@H](N)Cc1cn(C)cn1)C(=O)N[C@@H](Cc1ccccc1)C(=O)N[C@H](C(=O)N[C@@H](CC(=O)O)C(=O)N[C@@H](CO)C(=O)N[C@@H](Cc1ccc(O)cc1)C(=O)N[C@@H](CO)C(=O)N[C@@H](CCCN=C(N)N)C(=O)N[C@@H](Cc1ccc(O)cc1)C(=O)N[C@@H](CCCN=C(N)N)C(=O)N[C@@H](CCCCN)C(=O)N[C@@H](CCC(N)=O)C(=O)N[C@@H](CCSC)C(=O)N[C@@H](C)C(=O)N[C@H](C(=O)N[C@@H](CCCCN)C(=O)N[C@@H](CCCCN)C(=O)N[C@@H](Cc1ccc(O)cc1)C(=O)N[C@@H](CC(C)C)C(=O)N[C@@H](C)C(=O)N[C@@H](C)C(=O)N[C@H](C(=O)N[C@@H](CC(C)C)C(=O)NCC(=O)N[C@@H](CCCCN)C(=O)N[C@@H](CCCN=C(N)N)C(=O)N[C@@H](Cc1ccc(O)cc1)C(=O)N[C@@H](CCCCN)C(=O)N[C@@H](CCC(N)=O)C(=O)N[C@@H](CCCN=C(N)N)C(=O)N[C@H](C(=O)N[C@@H](CCCCN)C(=O)N[C@@H](CC(N)=O)C(=O)N[C@@H](CCCCN)C(N)=O)C(C)C)C(C)C)C(C)C)[C@@H](C)O`, in experiment [2], the EC50 was found to be 37.6 nM. In addition, the IC50 in experiment [3] came to 11.3 nM.
On to `CC[C@H](C)[C@H](NC(=O)CNC(=O)[C@H](CC(=O)O)NC(=O)[C@H](CO)NC(=O)[C@H](Cc1cnc[nH]1)NC(C)=O)C(=O)N[C@@H](Cc1ccccc1)C(=O)N[C@H](C(=O)N[C@@H](CC(=O)O)C(=O)N[C@@H](CO)C(=O)N[C@@H](Cc1ccc(O)cc1)C(=O)N[C@@H](CO)C(=O)N[C@@H](CCCNC(=N)N)C(=O)N[C@@H](Cc1ccc(O)cc1)C(=O)N[C@@H](CCCNC(=N)N)C(=O)N[C@@H](CCCCN)C(=O)N[C@@H](CCC(N)=O)C(=O)N[C@@H](CCSC)C(=O)N[C@@H](C)C(=O)N[C@H](C(=O)N[C@@H](CCCCN)C(=O)N[C@@H](CCCCN)C(=O)N[C@@H](Cc1ccc(O)cc1)C(=O)N[C@@H](CC(C)C)C(=O)N[C@@H](C)C(=O)N[C@@H](C)C(=O)N[C@H](C(=O)N[C@@H](CC(C)C)C(=O)NCC(=O)N[C@@H](CCCCN)C(=O)N[C@@H](CCCNC(=N)N)C(=O)N[C@@H](Cc1ccc(O)cc1)C(=O)N[C@@H](CCCCN)C(=O)N[C@@H](CCC(N)=O)C(=O)N[C@@H](CCCNC(=N)N)C(=O)N[C@H](C(=O)N[C@@H](CCCCN)C(=O)N[C@@H](CC(N)=O)C(=O)N[C@@H](CCCCN)C(N)=O)C(C)C)C(C)C)C(C)C)[C@@H](C)O`, for which, in experiment [1], the maximal response (Emax) turned out to be 91.1%.
As to `CC[C@H](C)[C@H](NC(=O)CNC(=O)[C@H](CC(=O)O)NC(=O)[C@H](CO)NC(=O)[C@@H](N)Cc1cnc[nH]1)C(=O)N[C@@H](Cc1ccccc1)C(=O)N[C@@H](C(=O)N[C@@H](CC(=O)O)C(=O)N[C@@H](CO)C(=O)N[C@@H](Cc1ccc(O)cc1)C(=O)N[C@@H](CO)C(=O)N[C@@H](CCCNC(=N)N)C(=O)N[C@@H](Cc1ccc(O)cc1)C(=O)N[C@@H](CCCNC(=N)N)C(=O)N[C@@H](CCCCN)C(=O)N[C@@H](CCC(N)=O)C(=O)N[C@@H](CCSC)C(=O)N[C@@H](C)C(=O)N[C@H](C(=O)N[C@@H](CCCCN)C(=O)N[C@@H](CCCCN)C(=O)N[C@@H](Cc1ccc(O)cc1)C(=O)N[C@@H](CC(C)C)C(=O)N[C@@H](C)C(=O)N[C@@H](C)C(=O)N[C@H](C(=O)N[C@@H](CC(C)C)C(=O)NCC(=O)N[C@@H](CCCCN)C(=O)N[C@@H](CCCNC(=N)N)C(=O)N[C@@H](Cc1ccc(O)cc1)C(=O)N[C@@H](CCCCN)C(=O)N[C@@H](CCC(N)=O)C(=O)N[C@@H](CCCNC(=N)N)C(=O)N[C@H](C(=O)N[C@@H](CCCCN)C(=O)N[C@@H](CC(N)=O)C(=O)N[C@@H](CCCCN)C(N)=O)C(C)C)C(C)C)C(C)C)[C@H](C)O`, the EC50 in experiment [2] is 7.3 nM. The IC50 in experiment [3] was determined as 119 nM.

These data come from ChEMBL document CHEMBL1138520, “Molecular and conformational determinants of pituitary adenylate cyclase-activating polypeptide (PACAP) for activation of the PAC1 receptor” (J Med Chem, 2009).
